Values belong to the compound of their own block, whether it stands above or below them.
Columns and labels:
AMPK = details: cited from earlier work
atherosclerosis in mice = details: cited from earlier work
recombinant human CD38 [1] = molecular target: T1, recombinant human CD38 (Homo sapiens, UniProt P28907); assay: In vitro CD38 ADP-ribosyl-cyclase activity; assay type: biochemical
T1 sequence (P28907 43-300 limits assumed): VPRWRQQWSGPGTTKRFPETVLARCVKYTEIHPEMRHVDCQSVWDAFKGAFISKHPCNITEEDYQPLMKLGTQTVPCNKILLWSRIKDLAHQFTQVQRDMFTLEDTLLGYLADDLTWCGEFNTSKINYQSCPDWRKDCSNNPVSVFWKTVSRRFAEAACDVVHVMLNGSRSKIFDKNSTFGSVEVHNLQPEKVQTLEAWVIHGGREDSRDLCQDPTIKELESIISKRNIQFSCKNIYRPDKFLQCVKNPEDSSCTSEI

[2] = tested on: C57BL/6 mice on a high-fat diet; assay: Glucose homeostasis and liver lipid metabolism in high-fat diet obese mice; assay type: in vivo, mouse
HepG2 cells [3] = assay: Protein acetylation in HepG2 cells; assay type: cell-based, human
A549 cells = assay: Intracellular NAD+ levels in A549 cells; assay type: cell-based, human; details: for Intracellular NAD+ levels over time in cells incubated in PBS: A549 cells in PBS, quercetin 50 μmol/L, apigenin 25 μmol/L; for Intracellular NAD+ levels, dose response: A549 cells, 6 h incubation
CD38 [4] = molecular target: T2, CD38 (Mus musculus, UniProt P56528); assay: Liver CD38 activity, NAD+ and protein readouts in high-fat diet obese mice; assay type: in vivo; details: 100 mg/kg i.p. daily for 1 week vs vehicle
T2 sequence (P56528 1-304): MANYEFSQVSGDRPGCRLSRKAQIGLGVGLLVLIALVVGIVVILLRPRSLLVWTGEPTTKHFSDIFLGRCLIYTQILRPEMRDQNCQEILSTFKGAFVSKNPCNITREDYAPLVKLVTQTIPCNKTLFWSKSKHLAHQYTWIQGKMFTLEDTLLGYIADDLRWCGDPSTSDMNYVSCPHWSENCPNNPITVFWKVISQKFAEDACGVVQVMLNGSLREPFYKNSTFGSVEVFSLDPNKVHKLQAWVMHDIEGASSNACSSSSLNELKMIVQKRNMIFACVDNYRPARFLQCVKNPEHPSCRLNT
Outline: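 Twelve 20-week-old C57BL/6 mice were fed a high-fat diet (60% of calories from fat) ad libitum for 4 weeks, then randomised into two groups. Groups received the test compound at 100 mg/kg i.p. or DMSO vehicle once daily for 7 days while staying on the diet. Hepatic NAD+ was measured by enzymatic cycling. Liver lysates were immunoblotted with anti-acetyl-lysine and quantified as intensity-profile area; n = 3 per group.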

HepG2 cells [5] = assay: Lipid accumulation in HepG2 cells; assay type: cell-based, human; details: 0.5 mmol/L oleate/palmitate (2:1) plus 25 μmol/L apigenin
[6] = tested on: wild-type and CD38 knockout MEFs; assay: Intracellular NAD+ levels in wild-type and CD38 knockout MEFs; assay type: cell-based, mouse; details: quercetin 50 μmol/L, 6 h; for Intracellular NAD+ levels in CD38 knockout MEFs: apigenin 25 μmol/L
[7] = molecular target: T3, endogenous CD38 (A549 cells) (Homo sapiens, UniProt P28907); assay: Endogenous CD38 NAD+ase activity in protein lysates from A549 cells; assay type: biochemical
T3 sequence (P28907 1-300): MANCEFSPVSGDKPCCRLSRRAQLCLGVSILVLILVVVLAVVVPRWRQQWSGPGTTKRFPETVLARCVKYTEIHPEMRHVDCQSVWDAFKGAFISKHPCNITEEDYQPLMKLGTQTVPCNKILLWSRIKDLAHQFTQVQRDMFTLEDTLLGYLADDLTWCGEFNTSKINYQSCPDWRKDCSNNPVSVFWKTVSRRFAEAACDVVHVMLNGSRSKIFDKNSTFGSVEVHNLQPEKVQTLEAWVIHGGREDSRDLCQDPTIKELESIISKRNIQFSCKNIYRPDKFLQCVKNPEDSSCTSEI

SIRT1 = details: cited from earlier work
CD38 [8] = details: ref Kellenberger et al. 19; cited from earlier work
recombinant human CD38 [9] = molecular target: T1, recombinant human CD38; assay: In vitro CD38 NAD+ase activity; assay type: biochemical

- IC50 (recombinant human CD38 [1]): 12.8 ± 1.6 µM
- CD38 activity in the liver (CD38 [4]): decreased CD38 activity in the liver
- Hepatic NAD+ levels (CD38 [4]): increase in hepatic NAD^+ levels
- IC50 [7]: 14.8 ± 2.2 µM
SMILES: O=c1cc(-c2ccc(O)cc2)oc2cc(O)cc(O)c12 [apigenin, 5,7-dihydroxy-2-(4-hydroxyphenyl)-4H-1-benzopyran-4-one]
- AMPK activation (AMPK): very poor AMPK activator
- Atherosclerosis in mice (atherosclerosis in mice): ameliorate atherosclerosis in mice
- Total triglyceride content in the liver ([2]; 100 mg/kg i.p. daily for 1 week vs control): lower triglyceride levels in the liver
- Liver mRNA expression of lipid oxidation markers (RT-PCR) ([2]; 100 mg/kg i.p. daily for 1 week vs vehicle): increased expression of the enzymes MCAD and LCAD in the liver
- Glucose homeostasis (glucose tolerance test, AUC) ([2]; 100 mg/kg i.p. daily for 1 week, 1.5 g/kg i.p. dextrose): improve glucose homeostasis
- Food intake and body weight during treatment ([2]; 100 mg/kg i.p. daily for 7 days vs vehicle): no difference in these parameters between groups
- Fasting blood glucose levels ([2]; 100 mg/kg i.p. daily, 24 h fasting, day 7): significantly lower
- Blood glucose levels, ad libitum feeding ([2]; 100 mg/kg i.p. daily, after 4 days of treatment vs control): significantly lower blood glucose levels
- Total protein acetylation (HepG2 cells [3]; apigenin 25 μmol/L, 6 h): decreases total protein acetylation
- Acetylation of p53 (K382) and RelA/p65 (K310) (HepG2 cells [3]; apigenin 25 M (so in the source), 4 hours, MG132 10 µM): decreased acetylation of p53 at K382 and also of RelA/p65 at K310
- Intracellular NAD+ levels over time in cells incubated in PBS (A549 cells): protected against NAD^+ depletion
- Intracellular NAD+ levels, dose response (A549 cells): increased NAD^+ levels in cells in a dose-dependent manner
- Global acetylation of proteins in liver (acetyl-lysine antibody) (CD38 [4]): statistically significant decrease in global acetylation of proteins
- Liver expression of CD38, SIRT1, Nampt (immunoblot) (CD38 [4]): no significant differences in the expression of CD38, SIRT1, or Nampt
- Liver phosphorylation (Thr172) and total levels of AMPK (immunoblot) (CD38 [4]): did not see any changes in phosphorylation or total levels of AMPK
- Lipid accumulation (total triglycerides) in cells (HepG2 cells [5]): decreases lipid accumulation in cells
- Intracellular NAD+ levels in CD38 knockout MEFs [6]: had no effect on NAD^+ levels

- IC50 (recombinant human CD38 [9]): 13.8 ± 2.1 µM
- IC50 [7]: 16.4 ± 1.8 µM
SMILES: O=c1c(O)c(-c2ccc(O)c(O)c2)oc2cc(O)cc(O)c12 [quercetin, 2-(3,4-dihydroxyphenyl)-3,5,7-trihydroxy-4H-chromen-4-one]
- SIRT1 activation in vitro (SIRT1): activate SIRT1 in vitro
- Atherosclerosis in mice (atherosclerosis in mice): ameliorate atherosclerosis in mice
- CD38 inhibition in vitro (CD38 [8]): inhibit CD38 in vitro
- Intracellular NAD+ levels over time in cells incubated in PBS (A549 cells): NAD^+ levels were stable over time
- Intracellular NAD+ levels, dose response (A549 cells): promotes an increase in intracellular NAD^+ in a dose-dependent manner
- Intracellular NAD+ levels in CD38 knockout MEFs [6]: does not further increase NAD^+ levels in CD38 knockout MEFs
- Intracellular NAD+ levels in wild-type MEFs ([6]; wild-type MEFs): promotes an increase in NAD^+ in the wild-type MEFs

Reference: publication PMC3609577 (Diabetes, 2013)
